According to ChEMBL document CHEMBL4354843, “Structure-Based Design of a Potent and Selective Covalent Inhibitor for SRC Kinase That Targets a P-Loop Cysteine” (J Med Chem, 2020):

Assays:
[1] = target: BDNF/NT-3 growth factors receptor (Homo sapiens) (UniProt Q16620); test: Binding affinity to wild-type human partial length TRKB (Q547 to G838 residues) expressed in mammalian expression system assessed as residual binding level at 1 uM by Kinomescan method relative to control
[2] = target: NUAK family SNF1-like kinase 1 (Homo sapiens) (UniProt O60285); test: Binding affinity to wild-type human partial length ARK5 (E25 to I332 residues) expressed in bacterial expression system assessed as residual binding level at 1 uM by Kinomescan method relative to control
[3] = target: Serine/threonine-protein kinase SIK1 (Homo sapiens) (UniProt P57059); test: Binding affinity to wild-type human partial length SIK (M1 to Y304 residues) expressed in bacterial expression system assessed as residual binding level at 1 uM by Kinomescan method relative to control
Procedure, shortened: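 Active site-directed competition binding panel (KinomeScan, 468 kinases). Test compound at 1 μM. Read-out is kinase binding remaining versus DMSO control, expressed as percent of control. Scores above 35% are treated as weak binding.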

[4] = target: G protein-coupled receptor kinase 4 (Homo sapiens) (UniProt P32298); test: Binding affinity to wild-type human full length GRK4 (M1 to C578 residues) expressed in bacterial expression system assessed as residual binding level at 1 uM by Kinomescan method relative to control
Sequence of G protein-coupled receptor kinase 4 (Homo sapiens) (P32298 whole entry, looked up, the tested form may be a part): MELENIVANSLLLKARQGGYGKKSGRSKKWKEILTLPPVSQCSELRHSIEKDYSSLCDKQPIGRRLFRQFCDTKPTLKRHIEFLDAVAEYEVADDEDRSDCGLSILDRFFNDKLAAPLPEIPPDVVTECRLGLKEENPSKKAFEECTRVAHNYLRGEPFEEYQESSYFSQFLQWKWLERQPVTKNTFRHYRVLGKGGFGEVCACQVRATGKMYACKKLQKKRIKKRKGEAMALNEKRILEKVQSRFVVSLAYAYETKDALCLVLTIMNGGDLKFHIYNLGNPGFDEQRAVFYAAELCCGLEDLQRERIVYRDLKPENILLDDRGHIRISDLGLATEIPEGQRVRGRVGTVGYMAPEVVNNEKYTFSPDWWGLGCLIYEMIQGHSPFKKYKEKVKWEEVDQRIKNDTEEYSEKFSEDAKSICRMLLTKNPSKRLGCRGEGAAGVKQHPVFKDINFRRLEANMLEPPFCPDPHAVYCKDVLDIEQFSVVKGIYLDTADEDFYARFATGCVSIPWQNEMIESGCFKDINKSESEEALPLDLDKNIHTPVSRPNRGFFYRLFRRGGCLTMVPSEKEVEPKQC
Procedure, shortened: (§1)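 Active-site-directed KinomeScan competition binding panel covering 468 kinases, compound tested at 1 μM. Each readout is the kinase signal remaining with compound, expressed as a percentage of the DMSO control. […]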

[5] = target: Maternal embryonic leucine zipper kinase (Homo sapiens) (UniProt Q14680); test: Binding affinity to wild-type human full length MELK (M1 to V651 residues) expressed in bacterial expression system assessed as residual binding level at 1 uM by Kinomescan method relative to control
Sequence of Maternal embryonic leucine zipper kinase (Homo sapiens) (Q14680 whole entry, looked up, the tested form may be a part): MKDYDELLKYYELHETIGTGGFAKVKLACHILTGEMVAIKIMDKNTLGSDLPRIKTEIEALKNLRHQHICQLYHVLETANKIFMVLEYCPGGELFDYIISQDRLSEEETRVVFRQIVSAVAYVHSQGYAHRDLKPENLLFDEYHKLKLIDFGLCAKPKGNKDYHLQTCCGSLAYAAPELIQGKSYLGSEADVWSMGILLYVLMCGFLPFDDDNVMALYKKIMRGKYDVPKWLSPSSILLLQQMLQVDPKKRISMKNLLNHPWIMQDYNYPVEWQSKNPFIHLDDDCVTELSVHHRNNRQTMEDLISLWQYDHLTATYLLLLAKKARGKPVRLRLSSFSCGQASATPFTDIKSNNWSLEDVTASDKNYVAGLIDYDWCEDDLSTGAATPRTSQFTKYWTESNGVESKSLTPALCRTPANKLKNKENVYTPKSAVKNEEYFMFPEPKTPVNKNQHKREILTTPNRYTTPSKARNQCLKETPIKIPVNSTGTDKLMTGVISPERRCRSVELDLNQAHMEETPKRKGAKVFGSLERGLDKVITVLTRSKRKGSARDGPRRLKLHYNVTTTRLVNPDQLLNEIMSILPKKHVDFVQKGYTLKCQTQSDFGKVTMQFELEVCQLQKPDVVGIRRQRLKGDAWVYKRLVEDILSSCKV
Procedure, shortened: (§2)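 Active-site-directed competition binding panel (KinomeScan) covering 468 kinases. Test agent was screened at 1 μM. The read-out is the remaining kinase signal expressed relative to a DMSO control. Scores above 35%, taken as weak binding, were not reported.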

[6] = target: SRSF protein kinase 1 (Homo sapiens) (UniProt Q96SB4); test: Binding affinity to wild-type human full length SRPK1 (M1 to S655 residues) expressed in bacterial expression system assessed as residual binding level at 1 uM by Kinomescan method relative to control
Procedure, shortened: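 Active site-directed binding assay (KinomeScan) run across a 468-kinase panel, with the test compound at 1 μM. The read-out is the remaining kinase signal in the presence of compound, expressed as a percentage of the DMSO control. Scores above 35% were taken as weak binding and were not reported.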

[7] = target: Mitogen-activated protein kinase kinase kinase 1 (Homo sapiens) (UniProt Q13233); test: Binding affinity to wild-type human partial length MAP3K1 (L1202 to W1512 residues) expressed in mammalian expression system assessed as residual binding level at 1 uM by Kinomescan method relative to control
Procedure, shortened: (§3)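 Active-site-directed competition binding panel of 468 kinases (KinomeScan), compound at 1 μM. The read-out is kinase remaining bound, given as a percentage of the DMSO control. […]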

[8] = system: Tyrosine-protein kinase ABL1 (Homo sapiens), P00519 [E255K]; test: Binding affinity to human phosphorylated ABL1 E255K mutant (S229 to K512 residues) expressed in mammalian expression system assessed as residual binding level at 1 uM by Kinomescan method relative to control
Procedure, shortened: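 KinomeScan active site-directed competition binding panel (468 kinases), compound tested at 1 μM. Result expressed as remaining kinase signal versus DMSO control (percent of control).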

[9] = target: Calcium-dependent protein kinase 1 (Plasmodium falciparum) (UniProt P62344); test: Binding affinity to wild-type Plasmodium falciparum full length CDPK1 (M1 to S524 residues) expressed in mammalian expression system assessed as residual binding level at 1 uM by Kinomescan method relative to control
Procedure, shortened: (§4)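 KinomeScan, an active site-directed competition binding panel of 468 kinases. The test compound was at 1 μM. The readout is remaining kinase binding as a percentage of the DMSO control. Scores above 35% were treated as weak binding and not listed.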

[10] = target: Tyrosine-protein kinase Mer (Homo sapiens) (UniProt Q12866); test: Binding affinity to wild-type human partial length MERTK (R557 to L884 residues) expressed in bacterial expression system assessed as residual binding level at 1 uM by Kinomescan method relative to control
[11] = target: Serine/threonine-protein kinase PRP4 homolog (Homo sapiens) (UniProt Q13523); test: Binding affinity to wild-type human partial length PRP4 (D657 to I1007 residues) expressed in bacterial expression system assessed as residual binding level at 1 uM by Kinomescan method relative to control; procedure, shortened: as §3
Sequence of Serine/threonine-protein kinase PRP4 homolog (Homo sapiens) (Q13523 whole entry, the tested form may be a part): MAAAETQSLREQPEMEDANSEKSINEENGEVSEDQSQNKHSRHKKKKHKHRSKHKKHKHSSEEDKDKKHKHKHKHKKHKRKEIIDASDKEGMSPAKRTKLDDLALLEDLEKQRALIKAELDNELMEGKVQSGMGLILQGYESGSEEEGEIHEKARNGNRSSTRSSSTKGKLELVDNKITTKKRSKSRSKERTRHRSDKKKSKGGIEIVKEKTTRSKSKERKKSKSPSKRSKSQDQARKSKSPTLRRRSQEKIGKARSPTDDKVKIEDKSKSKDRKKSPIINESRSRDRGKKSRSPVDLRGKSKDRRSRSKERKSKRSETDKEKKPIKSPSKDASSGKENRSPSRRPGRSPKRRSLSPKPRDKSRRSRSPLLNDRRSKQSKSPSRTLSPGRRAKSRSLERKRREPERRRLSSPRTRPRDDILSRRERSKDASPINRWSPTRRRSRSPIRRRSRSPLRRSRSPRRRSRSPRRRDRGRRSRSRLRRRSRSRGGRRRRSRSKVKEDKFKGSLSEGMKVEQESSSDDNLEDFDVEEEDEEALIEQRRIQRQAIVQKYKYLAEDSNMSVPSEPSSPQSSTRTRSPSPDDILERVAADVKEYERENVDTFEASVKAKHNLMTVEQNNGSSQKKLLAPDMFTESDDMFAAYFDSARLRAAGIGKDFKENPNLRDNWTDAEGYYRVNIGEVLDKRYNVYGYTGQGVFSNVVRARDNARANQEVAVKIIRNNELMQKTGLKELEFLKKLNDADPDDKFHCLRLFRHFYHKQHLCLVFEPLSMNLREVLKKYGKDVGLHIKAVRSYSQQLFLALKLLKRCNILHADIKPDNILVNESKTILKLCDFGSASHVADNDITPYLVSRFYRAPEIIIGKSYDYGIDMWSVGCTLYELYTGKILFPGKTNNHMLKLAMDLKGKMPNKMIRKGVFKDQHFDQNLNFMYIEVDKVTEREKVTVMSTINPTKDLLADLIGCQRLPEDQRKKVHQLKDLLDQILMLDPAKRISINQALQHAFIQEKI

[12] = target: Serine/threonine-protein kinase 4 (Homo sapiens) (UniProt Q13043); test: Binding affinity to wild-type human full length MST1 (M1 to F487 residues) expressed in bacterial expression system assessed as residual binding level at 1 uM by Kinomescan method relative to control; procedure, shortened: as §4
[13] = target: Epidermal growth factor receptor (Homo sapiens) (UniProt P00533); test: Binding affinity to wild-type human partial length EGFR (R669 to V1011 residues) expressed in bacterial expression system assessed as residual binding level at 1 uM by Kinomescan method relative to control
[14] = target: Serine/threonine-protein kinase Chk2 (Homo sapiens) (UniProt O96017); test: Binding affinity to wild-type human partial length CHEK2 (S253 to E574 residues) expressed in bacterial expression system assessed as residual binding level at 1 uM by Kinomescan method relative to control; procedure, shortened: as §4
Sequence of Serine/threonine-protein kinase Chk2 (Homo sapiens) (O96017 whole entry, the tested form may be a part): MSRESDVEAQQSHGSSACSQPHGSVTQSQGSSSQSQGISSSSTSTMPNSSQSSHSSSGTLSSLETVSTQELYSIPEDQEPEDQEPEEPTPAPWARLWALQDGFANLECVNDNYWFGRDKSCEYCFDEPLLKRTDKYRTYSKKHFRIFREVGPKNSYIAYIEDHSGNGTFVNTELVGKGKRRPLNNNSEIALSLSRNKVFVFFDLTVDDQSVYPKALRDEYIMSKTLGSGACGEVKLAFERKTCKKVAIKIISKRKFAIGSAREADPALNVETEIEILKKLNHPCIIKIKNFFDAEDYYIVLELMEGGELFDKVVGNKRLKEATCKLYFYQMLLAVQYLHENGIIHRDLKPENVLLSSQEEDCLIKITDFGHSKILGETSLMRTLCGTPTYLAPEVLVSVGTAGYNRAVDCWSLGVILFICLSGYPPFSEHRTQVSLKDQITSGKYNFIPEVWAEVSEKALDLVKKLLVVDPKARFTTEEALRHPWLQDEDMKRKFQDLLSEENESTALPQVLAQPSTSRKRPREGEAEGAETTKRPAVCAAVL

[15] = target: Protein-tyrosine kinase 2-beta (Homo sapiens) (UniProt Q14289); test: Binding affinity to wild-type human full length PYK2 (M1 to E967 residues) expressed in bacterial expression system assessed as residual binding level at 1 uM by Kinomescan method relative to control; procedure, shortened: as §2
Sequence of Protein-tyrosine kinase 2-beta (Homo sapiens) (Q14289 whole entry, looked up, the tested form may be a part): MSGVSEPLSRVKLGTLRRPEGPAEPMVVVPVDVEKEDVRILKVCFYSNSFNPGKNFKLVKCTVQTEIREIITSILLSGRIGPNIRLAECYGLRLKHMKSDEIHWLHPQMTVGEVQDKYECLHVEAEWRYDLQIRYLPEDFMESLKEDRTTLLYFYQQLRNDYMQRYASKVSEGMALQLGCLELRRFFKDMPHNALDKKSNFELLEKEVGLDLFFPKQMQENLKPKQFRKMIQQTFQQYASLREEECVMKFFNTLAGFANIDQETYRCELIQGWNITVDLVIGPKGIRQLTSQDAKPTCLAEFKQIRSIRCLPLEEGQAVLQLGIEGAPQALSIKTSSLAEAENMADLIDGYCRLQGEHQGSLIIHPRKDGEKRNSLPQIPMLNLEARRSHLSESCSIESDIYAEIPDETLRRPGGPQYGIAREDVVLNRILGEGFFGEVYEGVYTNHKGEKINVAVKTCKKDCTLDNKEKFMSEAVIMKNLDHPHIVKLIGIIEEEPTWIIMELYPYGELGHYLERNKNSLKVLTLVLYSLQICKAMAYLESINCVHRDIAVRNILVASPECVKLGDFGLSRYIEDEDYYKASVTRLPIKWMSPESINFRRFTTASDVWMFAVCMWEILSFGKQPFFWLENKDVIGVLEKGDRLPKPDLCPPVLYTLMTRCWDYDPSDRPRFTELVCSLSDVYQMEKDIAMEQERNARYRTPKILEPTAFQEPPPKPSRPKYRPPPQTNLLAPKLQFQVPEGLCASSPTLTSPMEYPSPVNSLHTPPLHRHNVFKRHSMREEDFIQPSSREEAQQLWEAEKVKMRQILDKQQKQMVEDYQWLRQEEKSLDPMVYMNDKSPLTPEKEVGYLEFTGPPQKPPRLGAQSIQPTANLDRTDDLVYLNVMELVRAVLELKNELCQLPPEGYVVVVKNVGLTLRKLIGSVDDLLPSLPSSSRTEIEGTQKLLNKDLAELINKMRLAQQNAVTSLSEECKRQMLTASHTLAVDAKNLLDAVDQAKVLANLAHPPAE

[16] = target: Mitogen-activated protein kinase 15 (Homo sapiens) (UniProt Q8TD08); test: Binding affinity to wild-type human partial length ERK8 (M1 to P437 residues) expressed in bacterial expression system assessed as residual binding level at 1 uM by Kinomescan method relative to control
[17] = target: Dual specificity protein kinase CLK2 (Homo sapiens) (UniProt P49760); test: Binding affinity to wild-type human partial length CLK2 (D144 to R498 residues) expressed in bacterial expression system assessed as residual binding level at 1 uM by Kinomescan method relative to control
Sequence of Dual specificity protein kinase CLK2 (Homo sapiens) (P49760 whole entry, looked up, the tested form may be a part): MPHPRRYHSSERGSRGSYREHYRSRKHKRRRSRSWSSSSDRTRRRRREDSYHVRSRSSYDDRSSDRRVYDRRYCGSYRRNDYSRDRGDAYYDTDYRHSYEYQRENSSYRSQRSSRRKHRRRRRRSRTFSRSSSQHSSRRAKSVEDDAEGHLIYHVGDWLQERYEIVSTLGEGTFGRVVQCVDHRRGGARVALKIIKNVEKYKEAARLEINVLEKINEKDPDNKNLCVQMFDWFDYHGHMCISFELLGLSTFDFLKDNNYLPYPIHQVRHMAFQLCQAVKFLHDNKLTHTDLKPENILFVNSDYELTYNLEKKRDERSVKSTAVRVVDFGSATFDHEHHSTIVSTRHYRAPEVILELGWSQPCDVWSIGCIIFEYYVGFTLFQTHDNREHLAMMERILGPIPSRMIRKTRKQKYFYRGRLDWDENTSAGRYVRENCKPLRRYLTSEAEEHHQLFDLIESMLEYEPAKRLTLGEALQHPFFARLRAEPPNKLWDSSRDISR

[18] = target: Inhibitor of nuclear factor kappa-B kinase subunit alpha (Homo sapiens) (UniProt O15111); test: Binding affinity to wild-type human full length IKK-alpha (M1 to E745 residues) expressed in mammalian expression system assessed as residual binding level at 1 uM by Kinomescan method relative to control; procedure, shortened: as §1
Sequence of Inhibitor of nuclear factor kappa-B kinase subunit alpha (Homo sapiens) (O15111 whole entry, the tested form may be a part): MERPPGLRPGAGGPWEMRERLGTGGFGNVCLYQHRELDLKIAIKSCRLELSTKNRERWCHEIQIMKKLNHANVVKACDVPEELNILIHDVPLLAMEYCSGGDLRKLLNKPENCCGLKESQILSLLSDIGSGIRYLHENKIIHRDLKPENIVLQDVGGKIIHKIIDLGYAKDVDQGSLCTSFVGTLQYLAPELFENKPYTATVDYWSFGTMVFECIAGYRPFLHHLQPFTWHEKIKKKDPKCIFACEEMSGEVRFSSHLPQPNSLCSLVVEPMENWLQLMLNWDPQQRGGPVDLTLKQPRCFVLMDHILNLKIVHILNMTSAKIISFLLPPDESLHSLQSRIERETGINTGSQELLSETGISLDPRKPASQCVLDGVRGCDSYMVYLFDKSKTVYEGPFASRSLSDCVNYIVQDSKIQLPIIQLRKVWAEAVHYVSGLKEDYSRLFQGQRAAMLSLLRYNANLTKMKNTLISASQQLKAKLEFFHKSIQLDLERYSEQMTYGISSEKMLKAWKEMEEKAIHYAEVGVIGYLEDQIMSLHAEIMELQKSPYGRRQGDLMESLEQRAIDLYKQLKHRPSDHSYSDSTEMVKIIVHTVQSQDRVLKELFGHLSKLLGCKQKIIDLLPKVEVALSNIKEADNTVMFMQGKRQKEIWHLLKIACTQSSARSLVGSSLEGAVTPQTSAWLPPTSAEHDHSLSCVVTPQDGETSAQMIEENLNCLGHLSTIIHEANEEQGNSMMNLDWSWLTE

[19] = target: Receptor-interacting serine/threonine-protein kinase 1 (Homo sapiens) (UniProt Q13546); test: Binding affinity to wild-type human partial length RIPK1 (M1 to K305 residues) expressed in bacterial expression system assessed as residual binding level at 1 uM by Kinomescan method relative to control

`C=CC(=O)Nc1ccccc1Nc1nc(Nc2ccc(N3CCN(C)CC3)cc2)ncc1C(=O)Nc1c(C)cccc1Cl` showed an Activity [1] of 100%, an Activity [2] of 100% and an Activity [3] of 1%. The Activity [4] was 100%, the Activity [5] was 100% and the Activity [6] was 100%. The Activity [7] was 99%, the Activity [8] was 0.15% and the Activity [9] was 72%. For the same compound, the Activity [10] was 95%, the Activity [11] was 81% and the Activity [12] was 93%. It also gave an Activity [13] of 80%, an Activity [14] of 90% and an Activity [15] of 100%. The Activity [16] was 100%, the Activity [17] was 100% and the Activity [18] was 100%. It also gave an Activity [19] of 100%.
